Laboratory results from PubChem BioAssay AID617 (SRMLSC, 2007).

System: E. coli BW25113 ΔtolC growth inhibition, OD615
Assay: growth inhibitors of E. coli tolC mutant, dose response, strain BW25113 ΔtolC::kan (AID 617)
Outline: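 system = E. coli BW25113 tolC deletion strain (ΔtolC::kan), whole bacterial cells | technique = optical density (absorbance) at 615 nm | dosing = compounds in serially diluted dose-response series | times = bacterial growth with compound for 20 h, 37 °C | evaluation = growth-inhibition IC50 from four-parameter logistic curve, bounds set to 0% and 100%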

| SMILES | IC50 [µM] |
| --- | --- |
| Cn1c(=O)n(CCc2ccccc2)c(=O)c2c1nc1n2CCCN1CCc1ccccc1 | 10.5 |
| O=C(CCSc1nnc2scc(-c3ccccc3)n12)Nc1nc(-c2ccccc2)ns1 | 16.6 |
| N#Cc1cn(Cc2cccc(Cl)c2)c2ccccc12 | 7.45 |
| O=C(COc1ccc2ccccc2c1Br)N1CCN(c2ccccn2)CC1 | 10.5 |
| COc1ccc(-c2nnc(SCc3cc(C)cc(C)c3)o2)cc1 | 6.77 |
| CC(C)(C)c1csc(NC(=O)c2ccc(Cl)s2)n1 | 29.6 |
| COc1cc(C2C(C(=O)c3ccc(C)o3)=C(O)C(=O)N2c2cc(C)on2)cc(Br)c1O (stereo unspecified) | 24.7 |
| CCOC(=O)c1c(NS(=O)(=O)c2cccc(OC)c2)sc2c1CCC2 | 56.2 |
| Cc1ccc2c(c1)[nH]c1c(N3CCN(Cc4ccccc4)CC3)ncnc12 | 39.1 |
| CCn1c(Cn2nnc(-c3ccccc3)n2)nnc1SCc1ccc(Cl)c(Cl)c1 | 7.77 |
| CC(=O)Nc1cccc(NC(=O)c2oc3ccccc3c2C)c1 | 8.33 |
| CCc1ccccc1NS(=O)(=O)c1ccc2[nH]cc(C(=O)NCc3ccco3)c(=O)c2c1 | 22 |
| O=C1c2ccccc2C(Nc2cccc(C(F)(F)F)c2)N1Cc1ccco1 (stereo unspecified) | 7.32 |
| CCOC(=O)c1ccc(NC(=O)CSc2nc(SC)ns2)cc1 | 9.73 |
| O=C(Nc1cccc(Cl)c1)Nc1nccs1 | 11 |
| CCOC(=O)c1nnn(-c2nonc2-n2cccc2)c1CN1CCC(C)CC1 | 23.4 |
| Cn1c(C(=O)N2CCc3ccccc3C2)cc2oc3ccccc3c21 | 7.81 |
| CCOC(=O)c1sc2nc(CC(=O)OC)nc(N3CCN(c4ccccn4)CC3)c2c1C | 25.1 |
| CCOC(=O)c1cc2sc(C)cc2n1C(C)C(=O)OCC (stereo unspecified) | 60.6 |
| CCN(CC)c1nc(N)c2c(N)nc3c(c2c1C#N)CC(c1ccccc1)O3 (stereo unspecified) | 6.58 |
| C=C(C)COc1ccc(-c2n[nH]c(C)c2-c2ccccc2)c(O)c1 | 8.47 |

| SMILES | IC50 [µM] |
| --- | --- |
| N=c1n(Cc2ccccc2)c2ccccc2n1CC(O)COc1ccccc1 (stereo unspecified) | 21.2 |
| CCCc1ccc(OCc2ccc(C(=O)N3CCN(c4ccccn4)CC3)o2)c(OC)c1 | 7.15 |
| Cc1ccsc1C(=O)Nc1nnc(-c2ccco2)o1 | 3.92 |
| CCn1c(SCC(=O)Nc2nc(-c3ccccc3)cs2)nnc1-c1ccccc1O | 6.69 |
| Oc1ccc(Cl)cc1-c1cc(-c2ccccc2)n[nH]1 | 6.46 |
| Cc1ccc(C)c2[nH]c(=O)c(CN(CC3CCCO3)S(=O)(=O)c3ccc4c(c3)OCCO4)cc12 (stereo unspecified) | 38.6 |
| COc1ccc(-n2c(Cc3cccn3C)nnc2SCC(=O)Nc2ccc(C)c(Cl)c2)cc1 | 14.4 |
| CC1CCN(c2nc3ccccc3nc2C(C#N)S(=O)(=O)c2ccccc2)CC1 (stereo unspecified) | 9.39 |
| Cc1nc2ccc(C(C(F)(F)F)(C(F)(F)F)C(F)(F)F)cc2[nH]1 | 33.4 |
| COc1ccccc1N1CCN(C(c2ccc(Cl)cc2)c2nnnn2C(C)(C)C)CC1 (stereo unspecified) | 26.5 |
| Fc1ccc(Br)cc1C1C=C(c2ccc(Br)s2)Nc2ncnn21 (stereo unspecified) | 5.22 |
| O=C(Cc1ccccc1)Nc1ccccc1N1CCN(c2ccccc2)CC1 | 64.5 |
| O=C(Cn1c(C(=O)NCc2ccco2)cc2sccc21)c1ccccc1 | 24.6 |
| CCc1c(O)nc(SCc2ccccc2)n(C(C)CC)c1=O (stereo unspecified) | 4.28 |
| CCCCn1c(O)c(C(CC)=NCCc2ccccc2)c(=O)[nH]c1=O | 14 |
| COc1ccc(Cl)cc1CN1CCN(c2nc(C)cc(C)c2C#N)CC1 | 13.2 |
| COc1cccc(-c2cc(C(=O)N3C(C)CCCC3C)no2)c1 (stereo unspecified) | 32.8 |
| Oc1c(C(c2cccs2)N2CCN(c3cccc(Cl)c3)CC2)sc2ncnn12 (stereo unspecified) | 13.9 |
| CSc1ncc(Cl)c(C(=O)C(C#N)c2nc3c(C)cc(C)cc3c(=O)[nH]2)n1 (stereo unspecified) | 3.28 |
| Cc1cccc(Cc2c(C)nc3c(C(=O)NCc4ccco4)cnn3c2C)c1 | 49.6 |
| O=c1c2ccccc2nc(SCc2cn3ccsc3n2)n1-c1ccccc1F | 23.3 |

| SMILES | IC50 [µM] |
| --- | --- |
| CC(C)(C)N1C(=O)Cc2c1nc(N)c1c(N)nc(N3CCCCC3CO)c(C#N)c21 (stereo unspecified) | 6.59 |
| Cc1oc2c(CN3CCOCC3)c(O)ccc2c(=O)c1-c1ccc(Br)cc1 | 2.83 |
| CCOC(=O)CSC1=C(C#N)C(c2ccco2)C(C(=O)Nc2cccc(C(F)(F)F)c2)=C(C)N1 (stereo unspecified) | 9.34 |
| N#Cc1ccc(NC(=O)Nc2ccc(Cl)cc2)cc1 | 0.52 |
| CCSc1nnc(NC(=O)c2nc(-c3ccccc3)n(-c3ccccc3)n2)s1 | 2.23 |
| COC(=O)c1c(C)oc2ccc(OC(=O)c3cccs3)cc12 | 9.49 |
| COc1ccc(C(=O)Nc2nc(-c3cccs3)cs2)cc1 | 8.14 |
| CC(C)c1ccc(Nc2nc(NCc3ccco3)nc(N3CCOCC3)n2)cc1 | 17.5 |
| COC(=O)c1c(NC(=O)c2ccc(C)o2)sc2c1CCCCC2 | 28.4 |
| CCN(CCNC(=O)C1CCN(Cc2nc(-c3cccc(Cl)c3)oc2C)CC1)c1ccccc1 | 8.04 |
| Cc1cccc(Cn2c(=O)n(Cc3ccco3)c(=O)c3ccccc32)c1 | 6.71 |
| COc1ccc2[nH]c3c(=O)n(CCCCC(=O)NCCN4CCCC4)c(=S)[nH]c3c2c1 | 17.4 |
| O=C(Nc1ncc(Br)s1)C(Cc1ccccc1)n1cccc1 (stereo unspecified) | 3.21 |
| CCC(c1nnnn1C1CCCCC1)N(Cc1ccco1)Cc1cc2ccc(OC)cc2[nH]c1=O (stereo unspecified) | 13.3 |
| CCCOC(=O)/C(C(N)=NCc1ccccc1)=C(\O)OCCC | 16.4 |
| CN(C)S(=O)(=O)N(Cc1ccc(Br)cc1)c1ccccc1 | 12.9 |
| COc1ccccc1-c1cc(C(=O)NCc2ccccc2)no1 | 17.1 |
| Cc1ccc(S(=O)(=O)Cn2nnnc2CN2CCCC3(CCCCC3)C2)cc1 | 11.3 |
| CCCc1cc(C(=O)Cc2ccc(C(=O)OCC)o2)c(O)cc1O | 18.6 |
| O=C(CN(C(=O)CNC(=O)c1ccco1)c1ccc(Cl)c(Cl)c1)NC1CCCCC1 | 28.1 |
| Oc1ccccc1-c1cc(-c2ccc3c(c2)OCCO3)n[nH]1 | 8.15 |

| SMILES | IC50 [µM] |
| --- | --- |
| Cc1ccc(-c2nnc(N3CCN(c4ccccn4)CC3)c3ccccc23)cc1 | 4.28 |
| Cn1c(=O)c2c(nc(N3CCCCCC3)n2Cc2cccc3ccccc23)n(C)c1=O | 7.33 |
| CSc1ccc(-c2cc(=O)c3ccccc3o2)cc1 | 42.1 |
| CC(C)c1ccc(-c2noc(C3CCCN(C(=O)c4ccc(F)cc4F)C3)n2)cc1 (stereo unspecified) | 17.9 |
| COC(=O)c1cn(NC(=O)c2cnccn2)c(=O)c2ccccc12 | 2.44 |
| N#CCSc1n[nH]c2nc3c(c(=O)n12)C1(CCCC1)Cc1ccccc1-3 | 4.21 |
| CC1CCc2nc(NC(=O)c3cc(C(C)(C)C)nn3C)sc2C1 (stereo unspecified) | 12.4 |
| CC(C)C(c1nnnn1C1CCCC1)N1CCCc2ccccc21 (stereo unspecified) | 15.7 |
| Cc1cccc(N2CCN(C(=O)c3ccc(NS(=O)(=O)c4c(C)noc4C)cc3)CC2)c1C | 16.2 |
| COCc1nnc(NC(=O)c2ccc(S(=O)(=O)N(C)C3CCCCC3)cc2)o1 | 4.09 |
| O=C(Nc1ccc(Cl)cc1)NC1CCCC1Cc1ccco1 (stereo unspecified) | 3.63 |
| CNc1ccc(C(O)(C(F)(F)F)C(F)(F)F)cc1C(O)(C(F)(F)F)C(F)(F)F | 6.95 |
| COc1ccc(NS(=O)(=O)c2ccc3c(c2)Cc2ccccc2-3)cn1 | 10.7 |
| O=c1c2c(nc3c(-c4cccc5ccccc45)c[nH]n13)CCC2 | 7 |
| Cc1[nH]n2c(=O)cc(C(C)(C)C)nc2c1-c1ccccc1 | 1.56 |
| O=C(CSc1ncnc2c1oc1ccccc12)N1CCCc2ccccc21 | 15.1 |
| Cc1cc(NC(=O)C2CCCCC2)nc2c1c(=O)oc1ccccc12 | 11.5 |
| CC1=CC(C)(C)N(C(=O)c2ccc(F)cc2)c2cc3c(cc21)OCO3 | 12.7 |
